Source: PubChem BioAssay (several laboratories)
Most compounds without a hit are left out; they make up all but 4.9% or so of the library.
STAT3 act-1: IL-6 driven STAT3 reporter potentiators, primary screen, U3A cells, luciferase, luminescence, MLSCN library; IL-6 STAT3-luciferase reporter; 100% = signal with IL-6 EC80 alone; activation (% of control), % at 5.6 µM; hit rate 0.91% among 190,000; AID 871, 2007;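 active means activation above the screen-wide mean of compound activation plus 3 SD, cut at about 130% in these data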;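 further: 0% = background luminescence of wells with medium and substrate only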
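Test system: Human STAT1-deficient U3A cells with stable STAT3-luciferase reporter | Also added: Interleukin-6, 33 ng/mL | Timing: Compound pre-incubation 1 h before IL-6, then 6 h stimulation at 37 °C | Technique: Luciferase reporter luminescence | Read-out: Percent of IL-6-only median luminescence | Benchmarks: IL-6-only wells as 100% reference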
NF-kB expr up: activators of NF-kB expression in neurons, primary screen, cell-based, HTS | fold change at 12.5 µM | hit rate 1.6% among 190,000 | human neuronal cells, NF-kB reporter expression; active compounds read high; in the data active means fold change above about 3.3
APP 5'UTR act: activators of APP 5'UTR luciferase reporter, primary screen, SH-SY5Y cells. activation, % at 2 µM. hit rate 1% among 190,000. SH-SY5Y APP 5'UTR luciferase reporter, luminescence; zero percent = DMSO vehicle wells;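 active means activation above a set limit, based on mean plus 3 SD of controls, cut at about 140% in these data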
STAT3 inh: IL-6 driven STAT3 reporter inhibitors, primary screen, U3A cells, luciferase, luminescence, MLSCN library; IL-6 STAT3-luciferase reporter; host cell line lacks STAT1; inhibition, % at 5.5 µM; hit rate 0.89% among 190,000;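 active means inhibition above the mean inhibition across all screened compounds plus 3 SD, cut at about 44% in these data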;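 further: 0% = DMSO only wells and 100% = 100 µM nifuroxazide control wells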
STAT1 inh: STAT1 signaling inhibitors, primary screen, cell-based, HTS, luciferase reporter; NIH 3T3 STAT1-luciferase reporter, IFN-gamma, luminescence; inhibition, % at 5.5 µM; hit rate 0.35% among 200,000; AID 920, 2007;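 active means inhibition above a set limit, the mean inhibition across all tested compounds plus 3 SD, cut at about 34% in these data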;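 further: 0% = IFN-gamma with DMSO and 100% = IFN-gamma with 300 µM nifuroxazide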
STAT1 act-1: STAT1 signaling activators, primary screen, cell-based, HTS, luciferase reporter; NIH 3T3 STAT1-luciferase reporter, IFN-gamma, luminescence; 100% = IFN-gamma alone, no compound; activation (% of control), % at 5.5 µM; hit rate 2.6% among 200,000;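 active means activation above the screen-wide mean activation plus 3 SD, cut at about 130% in these data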;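 further: raw ratio to IFN-gamma control signal so 100% means no change and 0% no light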
STAT3 act-2: STAT3 reporter potentiators, retest of hits, confirmation, U3A cells, luciferase, luminescence; hit rate 64% among 1,200; shares compounds with STAT3 act-1; potentiation (% of control), % at 5.7 µM; IL-6 potentiation; U3A cells lack STAT1; 100 means same as IL-6 alone;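 active means percent activation of the STAT3 luciferase reporter above a set limit taken from the earlier primary screen, cut at about 130% in these data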;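 further: 0% = background signal of medium plus substrate and 100% = median of IL-6 with DMSO wells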
NFkB act 2: NF-kB reporter activators in human cells, counter-screen for STAT3 activator project; NF-kappaB reporter activation; AID 1309, 2008; shares compounds with STAT3 act-1; activation (% of control), % at 5.7 µM; hit rate 11% among 1,200; in the data active means activation above about 120%;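 further: reporter induced by TNF-alpha stimulation; 100% = median of stimulated DMSO wells and 0% = no signal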
STAT1 act-2: STAT1 reporter activators, IFN-gamma induced, counter-screen for STAT3 activator project, cell-based, NIH 3T3, luciferase luminescence; NIH 3T3 STAT1-luciferase reporter; hit rate 13% among 1,200; AID 1318, 2008; shares compounds with STAT3 act-1; activation (% of control), % at 5.7 µM;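 active means activation above the solvent-only control well mean plus 3 SD, set per screening run, cut at about 120% in these data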;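 further: 100% = IFN-gamma with DMSO median signal so 100% means no change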
Numbers without * were called inactive; . = no result shown.

SMILES	STAT3 act-1	NF-kB expr up	APP 5'UTR act	STAT3 inh	STAT1 inh	STAT1 act-1	STAT3 act-2	NFkB act 2	STAT1 act-2
C=CCN1C(=O)N/C(=C/c2ccc(C)o2)C1=O	100.7	1.08	-0.4	4.5	-3.9	103.5	.	.	.
CCOC(=O)Cn1nc(-c2ccc(Cl)cc2)cc1N	99.8	1.34	11.7	4.5	-16.3	115.1	.	.	.
Cn1ncc(Br)c1C(=O)Nc1ccc(Br)cn1	92.6	1.34	3.7	6.9	-0.4	102.6	.	.	.
CN1C(=O)C(CC(=O)NCC2CCCCC2)SC1=Nc1ccccc1 (stereo not drawn)	98.6	1.05	5.4	3.9	7.0	91.9	.	.	.
Clc1cccc(Cl)c1Cn1cnc2c(N3CCCCCC3)ncnc21	138.1*	0.91	16.4	-41.4	-3.7	103.4	138.8*	104.7	103.4
CCOC(=O)Cc1nc2ccccc2o1	105.7	0.94	2.2	-3.2	-7.3	105.6	.	.	.
COc1ccc(CNC(=O)CSc2ccsc2[N+](=O)[O-])cc1	109.8	2.53	35.4	-8.9	-19.4	118.9	.	.	.
O=C(Cc1c[nH]c2ccccc12)Nc1nnc(C2CC2)s1	136.6*	0.95	-9.2	-34.6	13.4	87.1	168.3*	102.5	83.7
CCOC(=O)c1ccc(NC(=O)c2cc3ccccc3o2)cc1	94.2	1.77	23.9	13.0	-13.0	112.7	.	.	.
COc1cc(NC(=O)c2ccc(Cl)cc2)c(OC)cc1Cl	148.8*	1.62	13.1	-46.6	0.2	99.8	131.3	102.1	103.5
Cc1cc(NCCCN2CCOCC2)n2ncc(-c3ccc(Cl)cc3)c2n1	125.4	1.11	47.1	-27.3	-10.2	109.4	.	.	.
N#Cc1c(C(F)(F)F)cc(-c2ccc(Cl)c(Cl)c2)nc1SCCN1CCOCC1	159.7*	0.95	-6.9	-62.4	12.0	89.0	146.3*	103.2	90.9
O=c1cc(O)c2ccccc2n1Cc1ccccc1F	137.9*	1.33	10.7	-34.7	4.1	95.8	97.6	106.6	103.6
c1ccc(C2=Nc3ccccc3SC2c2nc3ccccc3[nH]2)cc1 (stereo not drawn)	158.0*	6.69*	110.2	-59.5	-30.9	128.4	146.6*	130.3*	152.3*
Cn1c(=O)c2c(c3ccccc31)OC(=O)CC2c1cccnc1 (stereo not drawn)	136.9*	1.09	9.4	-34.1	1.1	97.1	98.2	101.7	99.9
CC(=O)c1cc(N2CCC(C(=O)O)CC2)ccc1[N+](=O)[O-]	92.8	1.06	6.2	12.9	-4.0	103.6	.	.	.
COc1ccc(C(C#N)N2CCC(c3ccccc3)=N2)cc1OC (stereo not drawn)	96.7	1.32	-9.2	6.1	-21.6	120.9	.	.	.
c1ccc2sc(Sc3ncnc4sccc34)nc2c1	151.5*	1.76	0.3	-61.0	-11.4	110.1	159.3*	97.3	101.7
COc1cccc(-c2nc(-c3ccc(NC(=O)c4cccs4)cc3)no2)c1	96.4	1.06	29.8	15.4	-31.1	128.0	.	.	.
Oc1c(-c2cc(-c3ccco3)[nH]n2)ccc2ccccc12	164.2*	8.72*	132.8	-75.9	-17.9	116.6	165.9*	153.7*	116.0
COc1ccccc1-c1nnc(SCC(=O)NC2CCCCC2)o1	163.0*	0.97	16.6	-70.0	-0.4	100.4	146.4*	97.1	97.2
